The test system of data set [1] is relapsed and/or refractory AML. The data set is described as follows: Phase 1 dose escalation: response in patients with R/R AML. The class given is in vivo, human.
For a further data set, the target named is T1, FLT3 (Homo sapiens, UniProt P36888).
T1 sequence (P36888 27-993): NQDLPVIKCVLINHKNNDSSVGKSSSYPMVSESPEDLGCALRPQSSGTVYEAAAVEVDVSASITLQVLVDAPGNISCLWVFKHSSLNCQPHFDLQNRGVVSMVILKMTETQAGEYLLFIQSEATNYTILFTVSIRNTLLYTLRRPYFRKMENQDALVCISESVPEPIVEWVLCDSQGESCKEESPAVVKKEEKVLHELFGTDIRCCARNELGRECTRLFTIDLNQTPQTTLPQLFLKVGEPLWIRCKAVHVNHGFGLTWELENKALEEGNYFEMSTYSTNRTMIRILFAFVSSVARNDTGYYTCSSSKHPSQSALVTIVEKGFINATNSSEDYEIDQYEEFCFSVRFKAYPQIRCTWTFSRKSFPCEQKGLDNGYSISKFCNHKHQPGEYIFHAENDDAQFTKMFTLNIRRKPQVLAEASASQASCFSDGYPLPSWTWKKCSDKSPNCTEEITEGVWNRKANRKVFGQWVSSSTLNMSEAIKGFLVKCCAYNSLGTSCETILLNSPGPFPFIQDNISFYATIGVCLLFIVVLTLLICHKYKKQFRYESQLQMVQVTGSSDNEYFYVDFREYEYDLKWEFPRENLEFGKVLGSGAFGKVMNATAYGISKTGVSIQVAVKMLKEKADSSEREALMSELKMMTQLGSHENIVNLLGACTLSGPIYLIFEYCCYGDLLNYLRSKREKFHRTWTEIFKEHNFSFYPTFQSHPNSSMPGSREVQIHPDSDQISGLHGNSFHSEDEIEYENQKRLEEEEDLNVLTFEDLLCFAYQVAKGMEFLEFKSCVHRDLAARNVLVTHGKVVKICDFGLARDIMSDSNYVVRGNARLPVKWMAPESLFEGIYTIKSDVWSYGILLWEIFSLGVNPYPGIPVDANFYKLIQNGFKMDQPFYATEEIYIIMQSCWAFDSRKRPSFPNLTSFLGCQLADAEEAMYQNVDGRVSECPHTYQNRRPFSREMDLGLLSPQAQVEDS
The data set is described as follows: Plasma inhibitory activity. In kind it is cell-based. Put shortly: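 Ex vivo surrogate for in vivo FLT3 inhibition. Participant plasma was prepared from lithium-heparin whole blood collected at cycle 1 time points, including pre-dose troughs on days 8 and 15. It was tested on FLT3-ITD Molm14 cells, and P-FLT3 was expressed as a percentage of baseline. Drug concentration in the same samples was measured by mass spectrometry and paired with PIA values across QD and BID cohorts.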

The nature of data set [2]: Pharmacokinetic analysis of plasma FF-10101 concentration in trial participants. The class given is in vivo, human.
Data set [3] is classed as in vivo, human. The note with it: for Aspartate aminotransferase elevation, related TEAE / Creatine kinase increase, related TEAE / Diarrhea, related TEAE / Nausea, related TEAE: 54 participants.
The next data set has as its system AML. As to conditions: cited from earlier work.
The subject of a further data set is FLT3-TKD mutations. The note with it: cited from earlier work.
The mark [4] stands for this setting: 40 response-evaluable participants.
The mark [5] stands for this setting: participants with history of FLT3-mutated AML at FLT3-inhibitory doses (150 mg QD, 225 mg QD, 50 mg BID, 75 mg BID).

SMILES strings stand for the structures. Read-outs that look alike come from different tables or passages of the source.

For orientation: half-life means the time needed for the level to fall by half in the phase considered. A lower half-life goes with rapid decline. With `CCCNc1nc(Nc2ccc(C#N)cc2)ncc1C#CCCCNC(=O)[C@H](C)N(C)C(=O)/C=C/CN(C)C` [FF-10101], in data set [1] (setting [4]), the “number of CR” value was 1, the “number of CRh” value worked out at 1, the “number of CRp” value is 2 and the “number of PR” value was 1. For the same compound, the “overall response rate (CR + CRh + CRp + PR)” value in data set [1] (setting [4]) is listed as 12.5%. Moreover, in data set [1] (setting [5]), the “number of CR” value is recorded as 1, the “number of CRp” value is reported as 2 and the “number of PR” value is 1. Besides, the “dose levels at which inhibition of P-FLT3 was most effective” value at FLT3 (PIA, escalating doses) was 150 mg daily, 225 mg daily, 50 mg BID, and 75 mg BID. For the same compound, the “plasma concentration of FF-10101 associated with more complete inhibition (PIA)” value at FLT3 (cycle 1 plasma samples) is on record as greater than 100 ng/mL. Also, the “FF-10101 concentration achieving maximal trough suppression of P-FLT3 activity” value at FLT3 (maximal trough suppression eg <5% of baseline) is greater than 200 ng/mL. Further, the “effect of food on absorption” value in data set [2] (after oral dosing) is listed as “unaffected by food”. Besides, the half-life in data set [2] (human, plasma, po) was roughly 10 h. Besides, the “participants with DLT” value in data set [3] (50 mg BID cohort, grade 3 maculopapular rash) is given as 1 of 7. In addition, the “participants with DLTs” value in data set [3] (100 mg BID cohort, 5 participants) was 2 participants. Further, the “participants reporting at least 1 treatment emergent AE (TEAE)” value in data set [3] (53 of 54 participants, all cohorts) is recorded as 98.1%. This compound also showed a participants reporting diarrhea in data set [3] (<100 mg/dose) of 21.2%. For the same compound, in data set [3] (All grades), the “Aspartate aminotransferase elevation, related TEAE” value was 14 (25.9) participants (%); the “Creatine kinase increase, related TEAE” value is reported as 16 (29.6) participants (%); the “Diarrhea, related TEAE” value is on record as 15 (27.8) participants (%); the “Nausea, related TEAE” value is 19 (35.2) participants (%). In addition, in data set [3] (Grade 1-2), the “Aspartate aminotransferase elevation, related TEAE” value is 10 (18.5) participants (%); the “Creatine kinase increase, related TEAE” value was 11 (20.4) participants (%); the “Diarrhea, related TEAE” value is on record as 13 (24.1) participants (%); the “Nausea, related TEAE” value was 19 (35.2) participants (%). Moreover, in data set [3] (Grade ≥3), the “Aspartate aminotransferase elevation, related TEAE” value was 4 (7.4) participants (%); the “Creatine kinase increase, related TEAE” value is 5 (9.3) participants (%); the “Diarrhea, related TEAE” value is given as 2 (3.7) participants (%); the “Nausea, related TEAE” value is recorded as 0 (0) participants (%). Besides, the “participants with grade 3 diarrhea” value in data set [3] (all cohorts) was determined as 4 participants. The “recommended phase 2 dose (RP2D)” value in data set [3] (oral) is listed as 75 mg BID. Further, in data set [3] (oral, 28-day cycles), the “maximum tolerated dose (MTD)” value turned out to be 75 mg BID. In data set [3] (≥100 mg/dose (100 mg QD, 150 mg QD, 225 mg QD, 100 mg BID)), the “participants reporting grade 1-3 diarrhea” value is 76.2%.

On to `CO[C@@H]1[C@H](N(C)C(=O)c2ccccc2)C[C@H]2O[C@]1(C)n1c3ccccc3c3c4c(c5c6ccccc6n2c5c31)C(=O)NC4` [Midostaurin], for which, in the data set on AML, the single-agent activity result is recorded as “no single-agent activity”.

As to `CNC(=O)c1cc(Oc2ccc(NC(=O)Nc3ccc(Cl)c(C(F)(F)F)c3)cc2)ccn1` [Sorafenib], the “activity against FLT3-TKD mutations” value with FLT3-TKD mutations was “inactive”.

The values are drawn from publication PMC11131057 (Blood Advances, 2024).
